The record followed here is ChEMBL document CHEMBL1641444, “Synthesis and evaluation of 6-[1-(2-[(18)F]fluoro-3-pyridyl)-5-methyl-1H-1,2,3-triazol-4-yl]quinoline for positron emission tomography imaging of the metabotropic glutamate receptor type 1 in brain” (Bioorg Med Chem, 2011).

The structures appear in SMILES notation. Where only a bound is given, the exact number is not on record here.

In test [1] the target is Metabotropic glutamate receptor 1 (Rattus norvegicus) (UniProt P23385). As to the kind of experiment: Binding affinity to mGluR1 in Sprague-Dawley rat hippocampus at 0.023 nM after 30 mins by autoradiography. The format is tissue-based. As to conditions: tested as the 18F-labelled form. Summed up:
(§1)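 Rat brain sections were preincubated 3 × 5 min at room temperature in 50 mM Tris–HCl, pH 7.4, with 1.2 mM MgCl2 and 2 mM CaCl2. They were then incubated 30 min at room temperature in fresh buffer with 0.023 nM [18F]ligand, alone or with MPEP at two levels. Sections were washed 3 × 5 min in cold buffer, rinsed in cold water and dried. Imaging-plate autoradiography followed; regional PSL/mm2 was taken minus 1.5 PSL/mm2 background. Means ± SD, n = 6–8 per group.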

For test [2] the target is unchanged. Briefly: Binding affinity to mGluR1 in Sprague-Dawley rat striatum at 0.023 nM after 30 mins by autoradiography in presence of 10 uM of mGluR5 antagonist MPEP. It is filed as tissue-based. As to conditions: tested as the 18F-labelled form. Summed up: as §1
Test [3] has the same target. Briefly: Binding affinity to mGluR1 in Sprague-Dawley rat brain assessed as decrease of total binding at 0.023 nM after 30 mins by autoradiography in presence of 10 uM of mGluR5 antagonist MPEP. It is filed as tissue-based. Details: scale not given: the % may be the effect or the level left. Summed up: as §1
For test [4] the target is unchanged. As to the kind of experiment: Binding affinity to mGluR1 in Sprague-Dawley rat cerebellum at 0.023 nM after 30 mins by autoradiography in presence of 1 uM of mGluR5 antagonist MPEP. As to conditions: tested as the 18F-labelled form. The format is tissue-based. Summed up:
as §1

For test [5] the target is unchanged. Briefly: Binding affinity to mGluR1 in Sprague-Dawley rat cerebral cortex at 0.023 nM after 30 mins by autoradiography in presence of 10 uM of mGluR5 antagonist MPEP. It is filed as tissue-based. As to conditions: tested as the 18F-labelled form. The procedure, abridged:
as §1

Test [6] has the same target. Briefly: Binding affinity to mGluR1 in Sprague-Dawley rat pons-medulla at 0.023 nM after 30 mins by autoradiography in presence of 1 uM of mGluR5 antagonist MPEP. The conditions noted are these: tested as the 18F-labelled form. Summed up:
as §1

Test [7] shares this target. As to the kind of experiment: Binding affinity to mGluR1 in Sprague-Dawley rat whole brain assessed as reduction of total radioactivity at 0.023 nM after 30 mins by autoradiography in presence of mGluRl antagonist FPTQ. Set-up: scale not given: the % may be the effect or the level left.
For test [8] the target is unchanged. As to the kind of experiment: Binding affinity to mGluR1 in Sprague-Dawley rat olfactory bulb at 0.023 nM after 30 mins by autoradiography. The conditions noted are these: tested as the 18F-labelled form. Summed up:
as §1

For test [9] the target is unchanged. Briefly: Binding affinity to mGluR1 in Sprague-Dawley rat striatum at 0.023 nM after 30 mins by autoradiography in presence of 1 uM of mGluR5 antagonist MPEP. It is filed as tissue-based. As to conditions: tested as the 18F-labelled form. The procedure, abridged: as §1
The target is the same in test [10]. As to the kind of experiment: Binding affinity to mGluR1 in Sprague-Dawley rat thalamus at 0.023 nM after 30 mins by autoradiography in presence of 1 uM of mGluR5 antagonist MPEP. The format is tissue-based. The conditions noted are these: tested as the 18F-labelled form. Summed up:
as §1

Test [11] shares this target. Briefly: Binding affinity to mGluR1 in Sprague-Dawley rat hippocampus at 0.023 nM after 30 mins by autoradiography in presence of 1 uM of mGluR5 antagonist MPEP. It is filed as tissue-based. As to conditions: tested as the 18F-labelled form. Summed up: as §1
Test [12] has the same target. As to the kind of experiment: Binding affinity to mGluR1 in Sprague-Dawley rat thalamus at 0.023 nM after 30 mins by autoradiography. The format is tissue-based. The conditions noted are these: tested as the 18F-labelled form. The procedure, abridged:
as §1

The target is the same in test [13]. As to the kind of experiment: Binding affinity to mGluR1 in Sprague-Dawley rat hippocampus at 0.023 nM after 30 mins by autoradiography in presence of 10 uM of mGluR5 antagonist MPEP. It is filed as tissue-based. The conditions noted are these: tested as the 18F-labelled form. The procedure, abridged:
as §1

Test [14] shares this target. Briefly: Binding affinity to mGluR1 in Sprague-Dawley rat olfactory bulb at 0.023 nM after 30 mins by autoradiography in presence of 1 uM of mGluR5 antagonist MPEP. As to conditions: tested as the 18F-labelled form. Summed up: as §1
For test [15] the target is unchanged. Briefly: Binding affinity to mGluR1 in Sprague-Dawley rat thalamus at 0.023 nM after 30 mins by autoradiography in presence of 10 uM of mGluR5 antagonist MPEP. As to conditions: tested as the 18F-labelled form. The procedure, abridged:
as §1

Test [16] shares this target. As to the kind of experiment: Binding affinity to mGluR1 in Sprague-Dawley rat olfactory bulb at 0.023 nM after 30 mins by autoradiography in presence of 10 uM of mGluR5 antagonist MPEP. The conditions noted are these: tested as the 18F-labelled form. Summed up:
as §1

For test [17] the target is unchanged. As to the kind of experiment: Binding affinity to mGluR1 in Sprague-Dawley rat cerebral cortex at 0.023 nM after 30 mins by autoradiography. As to conditions: tested as the 18F-labelled form. The format is tissue-based. The procedure, abridged: as §1
For test [18] the target is unchanged. As to the kind of experiment: Binding affinity to mGluR1 in Sprague-Dawley rat pons-medulla at 0.023 nM after 30 mins by autoradiography in presence of 10 uM of mGluR5 antagonist MPEP. As to conditions: tested as the 18F-labelled form. Summed up:
as §1

For test [19] the target is unchanged. Briefly: Binding affinity to mGluR1 in Sprague-Dawley rat whole brain at 0.023 nM after 30 mins by autoradiography in presence of mGluRl antagonist JNJ-16259685. The procedure, abridged: (§2)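 Sections were incubated as for the regional assay: 0.023 nM [18F]ligand, 30 min at room temperature, in 50 mM Tris–HCl pH 7.4 with MgCl2 and CaCl2, after 3 × 5 min preincubation. Unlabeled ligand or JNJ-16259685 was co-incubated to define specific binding. Sections were washed cold and exposed to imaging plates. ROIs covered the whole brain; values are PSL/mm2 minus background. n = 6–8.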

Test [20] shares this target. Briefly: Binding affinity to mGluR1 in Sprague-Dawley rat whole brain at 0.023 nM after 30 mins by autoradiography in presence of mGluRl antagonist FPTQ. Summed up:
as §2

For test [21] the target is unchanged. Briefly: Binding affinity to mGluR1 in Sprague-Dawley rat cerebellum at 0.023 nM after 30 mins by autoradiography in presence of 10 uM of mGluR5 antagonist MPEP. The format is tissue-based. The conditions noted are these: tested as the 18F-labelled form. Summed up:
as §1

Test [22] shares this target. As to the kind of experiment: Binding affinity to mGluR1 in Sprague-Dawley rat cerebral cortex at 0.023 nM after 30 mins by autoradiography in presence of 1 uM of mGluR5 antagonist MPEP. The conditions noted are these: tested as the 18F-labelled form. It is filed as tissue-based. Summed up: as §1
Test [23] shares this target. Briefly: Binding affinity to mGluR1 in Sprague-Dawley rat striatum at 0.023 nM after 30 mins by autoradiography. The conditions noted are these: tested as the 18F-labelled form. The procedure, abridged: as §1
For test [24] the target is unchanged. Briefly: Binding affinity to mGluR1 in Sprague-Dawley rat pons-medulla at 0.023 nM after 30 mins by autoradiography. As to conditions: tested as the 18F-labelled form. The procedure, abridged: as §1
For test [25] the target is unchanged. Briefly: Binding affinity to mGluR1 in Sprague-Dawley rat cerebellum at 0.023 nM after 30 mins by autoradiography. The format is tissue-based. As to conditions: tested as the 18F-labelled form. The procedure, abridged:
as §1

Test [26] concerns the target T1, Metabotropic glutamate receptor 1 (Homo sapiens, UniProt Q13255). As to the kind of experiment: Binding affinity to human mGluR1.
Test [27] concerns the target Metabotropic glutamate receptor 1 (Mus musculus, UniProt P97772). As to the kind of experiment: Binding affinity to mouse mGluR1.
The target in test [28] is T1, Metabotropic glutamate receptor 1. As to the kind of experiment: Binding affinity to mGluR1.

T1 sequence (Q13255 whole entry): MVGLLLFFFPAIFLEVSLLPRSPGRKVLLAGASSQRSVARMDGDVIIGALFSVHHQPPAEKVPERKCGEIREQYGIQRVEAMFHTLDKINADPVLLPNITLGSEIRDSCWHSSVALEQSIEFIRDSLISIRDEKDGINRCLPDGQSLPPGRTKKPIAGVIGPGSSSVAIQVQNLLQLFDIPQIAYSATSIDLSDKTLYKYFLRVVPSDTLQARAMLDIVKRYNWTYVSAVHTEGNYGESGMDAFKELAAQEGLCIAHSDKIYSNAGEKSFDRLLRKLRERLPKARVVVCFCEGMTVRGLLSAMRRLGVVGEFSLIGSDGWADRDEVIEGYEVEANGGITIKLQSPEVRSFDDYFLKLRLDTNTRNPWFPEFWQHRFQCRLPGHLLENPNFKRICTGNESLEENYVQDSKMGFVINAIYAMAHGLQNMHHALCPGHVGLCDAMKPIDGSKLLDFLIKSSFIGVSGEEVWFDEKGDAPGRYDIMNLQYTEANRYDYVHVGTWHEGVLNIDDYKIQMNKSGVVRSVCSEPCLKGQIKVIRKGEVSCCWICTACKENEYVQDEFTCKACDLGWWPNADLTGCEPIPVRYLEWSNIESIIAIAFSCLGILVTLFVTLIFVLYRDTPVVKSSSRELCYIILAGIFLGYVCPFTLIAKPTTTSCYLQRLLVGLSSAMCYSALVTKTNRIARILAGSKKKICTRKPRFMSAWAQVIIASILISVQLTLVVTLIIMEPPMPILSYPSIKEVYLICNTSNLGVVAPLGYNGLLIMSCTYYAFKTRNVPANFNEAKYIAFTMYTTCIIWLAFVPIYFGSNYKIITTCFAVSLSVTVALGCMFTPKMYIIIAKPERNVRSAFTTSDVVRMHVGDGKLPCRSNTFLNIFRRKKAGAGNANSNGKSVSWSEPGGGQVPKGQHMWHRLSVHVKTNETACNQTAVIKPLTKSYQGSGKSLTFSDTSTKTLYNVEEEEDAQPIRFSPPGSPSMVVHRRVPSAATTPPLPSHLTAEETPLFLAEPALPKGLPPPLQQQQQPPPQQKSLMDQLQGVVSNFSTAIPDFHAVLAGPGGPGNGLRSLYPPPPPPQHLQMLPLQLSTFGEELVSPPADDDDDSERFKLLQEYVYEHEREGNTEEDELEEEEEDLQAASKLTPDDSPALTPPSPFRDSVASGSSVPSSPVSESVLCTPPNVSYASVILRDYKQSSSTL
Chain of Metabotropic glutamate receptor 1 (Rattus norvegicus) (P23385 19-1199 limits assumed): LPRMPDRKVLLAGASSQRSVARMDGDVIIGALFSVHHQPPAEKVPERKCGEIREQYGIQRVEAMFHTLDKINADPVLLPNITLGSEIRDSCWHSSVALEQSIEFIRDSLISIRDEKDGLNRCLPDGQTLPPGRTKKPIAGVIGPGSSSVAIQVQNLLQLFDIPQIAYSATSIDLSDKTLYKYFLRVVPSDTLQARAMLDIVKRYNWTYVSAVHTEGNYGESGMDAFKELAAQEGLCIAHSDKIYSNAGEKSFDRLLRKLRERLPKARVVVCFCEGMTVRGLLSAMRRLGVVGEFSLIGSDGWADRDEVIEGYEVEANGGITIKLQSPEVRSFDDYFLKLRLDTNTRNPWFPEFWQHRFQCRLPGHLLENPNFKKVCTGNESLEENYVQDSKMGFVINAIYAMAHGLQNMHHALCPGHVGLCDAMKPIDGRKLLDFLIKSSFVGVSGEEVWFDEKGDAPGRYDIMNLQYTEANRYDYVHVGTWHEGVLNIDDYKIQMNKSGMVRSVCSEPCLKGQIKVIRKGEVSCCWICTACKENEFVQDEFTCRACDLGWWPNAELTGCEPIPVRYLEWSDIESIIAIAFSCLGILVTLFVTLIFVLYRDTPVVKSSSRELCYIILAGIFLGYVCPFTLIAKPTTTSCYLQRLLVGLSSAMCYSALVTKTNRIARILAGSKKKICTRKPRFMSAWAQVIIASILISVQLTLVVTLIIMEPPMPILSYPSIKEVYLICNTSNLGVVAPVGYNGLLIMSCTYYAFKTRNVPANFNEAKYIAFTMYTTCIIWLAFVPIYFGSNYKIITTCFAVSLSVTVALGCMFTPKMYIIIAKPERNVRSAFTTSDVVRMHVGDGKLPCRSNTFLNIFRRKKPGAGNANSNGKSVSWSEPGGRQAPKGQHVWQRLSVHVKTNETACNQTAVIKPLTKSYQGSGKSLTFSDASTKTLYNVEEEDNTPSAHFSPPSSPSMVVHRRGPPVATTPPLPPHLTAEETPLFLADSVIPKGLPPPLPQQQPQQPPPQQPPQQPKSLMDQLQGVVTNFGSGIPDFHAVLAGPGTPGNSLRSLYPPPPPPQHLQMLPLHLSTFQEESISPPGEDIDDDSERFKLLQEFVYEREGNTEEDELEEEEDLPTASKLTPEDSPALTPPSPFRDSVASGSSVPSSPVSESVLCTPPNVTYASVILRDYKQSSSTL
Chain of Metabotropic glutamate receptor 1 (Mus musculus, UniProt P97772) (P97772 whole entry): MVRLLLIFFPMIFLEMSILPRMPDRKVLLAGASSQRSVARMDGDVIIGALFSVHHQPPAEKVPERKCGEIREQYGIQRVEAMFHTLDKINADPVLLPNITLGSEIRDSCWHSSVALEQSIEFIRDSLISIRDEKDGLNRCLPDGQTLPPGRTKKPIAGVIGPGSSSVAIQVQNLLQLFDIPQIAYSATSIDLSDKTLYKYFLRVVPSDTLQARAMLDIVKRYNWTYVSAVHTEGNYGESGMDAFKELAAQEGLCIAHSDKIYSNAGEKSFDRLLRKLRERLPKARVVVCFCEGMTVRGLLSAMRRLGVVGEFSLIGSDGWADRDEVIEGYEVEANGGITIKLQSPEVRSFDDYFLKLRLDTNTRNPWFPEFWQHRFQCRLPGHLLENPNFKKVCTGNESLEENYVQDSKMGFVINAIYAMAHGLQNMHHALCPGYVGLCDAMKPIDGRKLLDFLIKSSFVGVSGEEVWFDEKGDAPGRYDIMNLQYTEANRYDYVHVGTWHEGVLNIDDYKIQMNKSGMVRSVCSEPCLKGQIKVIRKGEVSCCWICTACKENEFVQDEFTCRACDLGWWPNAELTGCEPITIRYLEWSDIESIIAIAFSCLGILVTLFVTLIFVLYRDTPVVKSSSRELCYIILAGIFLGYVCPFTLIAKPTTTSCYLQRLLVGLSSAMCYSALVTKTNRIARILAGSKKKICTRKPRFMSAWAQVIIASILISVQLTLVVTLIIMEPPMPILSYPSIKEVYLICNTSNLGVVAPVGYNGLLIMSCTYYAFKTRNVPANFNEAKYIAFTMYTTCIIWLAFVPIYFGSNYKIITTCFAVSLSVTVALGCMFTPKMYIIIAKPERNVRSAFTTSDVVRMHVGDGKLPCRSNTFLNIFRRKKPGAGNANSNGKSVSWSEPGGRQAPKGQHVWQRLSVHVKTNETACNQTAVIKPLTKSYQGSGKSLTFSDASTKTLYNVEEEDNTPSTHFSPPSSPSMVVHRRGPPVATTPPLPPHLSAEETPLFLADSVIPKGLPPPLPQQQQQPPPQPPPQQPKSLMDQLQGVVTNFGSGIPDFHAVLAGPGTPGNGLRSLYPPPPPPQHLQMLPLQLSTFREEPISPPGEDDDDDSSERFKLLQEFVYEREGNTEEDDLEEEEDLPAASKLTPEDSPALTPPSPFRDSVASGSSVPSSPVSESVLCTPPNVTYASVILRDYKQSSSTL

On to `Cc1c(-c2ccc3ncccc3c2)nnn1-c1cccnc1F`, for which the Activity is 112 PSL/mm2 in [1]; 40.1 PSL/mm2 in test [2]; 30% in test [3]; 398 PSL/mm2 in test [4]; 15.7 PSL/mm2 in test [5]; 15.2 PSL/mm2 in test [6]. The Activity was < 3% in test [7]; 88.7 PSL/mm2 in test [8]; 61.7 PSL/mm2 in test [9]; 169 PSL/mm2 in test [10]; 97.4 PSL/mm2 in test [11]; 189 PSL/mm2 in [12]. The Activity came out at 69.4 PSL/mm2 in [13]; 76 PSL/mm2 in test [14]; 116 PSL/mm2 in [15]; 49 PSL/mm2 in test [16]; 28.2 PSL/mm2 in test [17]; 9.5 PSL/mm2 in test [18]. The Activity in [19] was found to be 0.5 PSL/mm2; in test [20], 0.6 PSL/mm2; in test [21], 285 PSL/mm2; in test [22] it was 23.6 PSL/mm2; in test [23], 70.7 PSL/mm2; in [24] it was 17.5 PSL/mm2. For the same molecule, in [25], the Activity was 409 PSL/mm2. Also, the concentration for half-maximal inhibition (IC50) in test [26] worked out at 3.6 nM; in test [27], 1.4 nM.
In [28], `CCCN1Cc2cc(-c3nnn(-c4cccnc4[18F])c3C)ccc2C1=O` gave a Ki of 0.4 nM.
Still for that read-out and setting: with `COCCN([11CH3])Cc1ccc2nc3sc(C(=O)N(C)C4CCCCC4)cn3c2c1` the figure was 4.8 nM.
Turning to `CO[C@H]1CC[C@@H](C(=O)c2ccc3nc4c(cc3c2)CCCO4)CC1`, the Ki in [28] was 0.34 nM.
The molecule `CCc1cc2cc(C(=O)[C@H]3CC[C@@H](OC)CC3)ccc2nc1[11CH3]` displayed a Ki in [28] of 0.87 nM.
